Our source for the activation values is PubChem BioAssay AID504383 (The Scripps Research Institute Molecular Screening Center, 2011).

In all, about 2,500 compounds went through this assay and about 1,200 (48%) were called active. So high a share suggests a set chosen from earlier hits. This is one part of the list. A number with no mark means an inactive call.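 Rule for the calls: active = mean activation above the low control average plus 3 SD, as set in the primary screen (cut at about 12% in these data); inactive = the rest.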

This assay addresses Troponin I, cardiac muscle (Homo sapiens) + Troponin T, cardiac muscle (Homo sapiens) + Troponin C, slow skeletal and cardiac muscles (Homo sapiens) (UniProt P19429+P45379+P63316). The experiment in a line: calcium sensitizers of cardiac thin filaments – biochemical, IANBD-TnC fluorescence, triplicate, confirmation (AID 504383).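 Note: 0% = DMSO at 0.472 mM calcium and 100% = DMSO at 2.9 mM calcium.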 The note with it: IANBD-labeled cardiac RTF, Ca2+ sensitivity fluorescence; at 7.2 µM; active compounds read high; scaled from EC20 to saturating calcium; tested at EC20 calcium, 0.472 mM. The procedure, abridged:
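System: Labelled thin filament complex | Technique: Filament fluorescence intensity | Benchmarks: Low control EC20 calcium, high control EC100 calcium | Timing: 15 min at 25 °C | Compound dosing: One dose, 7.2 µM nominal | Probe or stimulus: Ca2+ 0.472 mM, EC20 level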
As for `Cc1nc(Cl)c2c(n1)NC1=C(O2)C(=O)CCC1`, the activation is 10.5%.
To `O/C=c1\ccc2cccc3nc(C(F)(F)F)nc1c23` belongs 5010% (active).
In the case of `CSc1nnc(-c2ccc(S(=O)(=O)N3CCCC3)cc2)n1C` it was -0.41%; in that of `Cn1cc(/C=C2\SC(=S)N(NC(=O)c3ccccc3Cl)C2=O)c2ccccc21`, 23.3% (active); in that of `C(=Cc1c[nH]c2ccccc12)c1nccc2ccccc12`, 16.3% (active).
In the case of `O=S(=O)([N-]c1nc2ccccc2nc1-[n+]1ccc(-c2ccncc2)cc1)c1ccccc1` it was 4.89%; in that of `COc1ccc2nc3ccccc3nc2c1NC(=O)c1ccc(Br)cc1`, 139% (active); in that of `CCOC(=O)C1CCCN(C(=O)c2cccc(S(=O)(=O)N3CC(C)OC(C)C3)c2)C1` (stereo not drawn), -1.51%.
Regarding `COC(=O)c1ccc(CSc2nnc(NCc3ccccc3)s2)o1`, the activation is 17.8% (active).
In the case of `CC(/C=N/Nc1ccc2nncn2n1)=C\c1ccccc1` it was 70.4% (active); in that of `O=C(OCCN1C(=O)c2cccc3c(N4CCOCC4)ccc(c23)C1=O)c1ccccc1Cl`, 13.6% (active).
In the case of `O=C(NCCc1ccccc1)c1ccc(Cl)nc1` it was 16.1% (active).
As to `Cc1ccc(C2NC(=O)c3c(sc4c3CCN(C)C4)N2)o1` (stereo not drawn), the activation is 12.6% (active).
On to `O=c1[nH]c2cc(C(F)(F)F)ccc2n1-c1cc(C(F)(F)F)ccc1O`, for which the activation was 8.69%.
To `COC(=O)c1cc(-c2cccc(OC)c2)n[nH]1` belongs 16.6% (active).
To `COc1ccc(CN2CNc3c(c(=O)n(C)c(=O)n3C)C2)cc1` belongs 14.9% (active); to `Cc1ccccc1-n1c(=O)n(CCc2ccccc2)c(=O)c2[nH]cnc21`, 8.97%; to `O=C(c1ccccc1)N1CCCCC1`, 8.78%.
In the case of `O=C(COC(=O)C1(c2ccc(F)cc2)CCCC1)N1CCN(C(=O)c2ccco2)CC1` it was 3.96%.
As to `O=C(c1ccc2c(=O)n3c(nc2c1)CCCCC3)N1CCN(c2cccc(Cl)c2)CC1`, the activation was 0.38%.
Consider `O=C(CCSc1nnc(-c2ccco2)o1)Nc1ccccc1`, for which the activation was 69% (active).
In the case of `Cc1ccc(C(=O)N/C(=C/c2ccc(-c3ccc([N+](=O)[O-])cc3)o2)C(=O)NCCCN(C)C)cc1` it was 5.11%.
In the case of `CC(=O)Nc1ccc(Nc2cc(N(C)C)c3nonc3c2[N+](=O)[O-])cc1` it was 99.2% (active); in that of `CN1C/C(=C\c2ccc(N3CCOCC3)cc2)C(=O)/C(=C/c2ccc(N3CCOCC3)cc2)C1`, 11.8% (active).
Turning to `C=CCn1c(=O)c(C(=O)NCCNCC)c(O)c2ccccc21`, the activation is 12.4% (active).
To `CCn1nnnc1SCC(=O)N1CCCc2ccccc21` belongs 10.8%.
To `OCCN(CCO)c1nc(N2CCCCC2)c2nc(N(CCO)CCO)nc(N3CCCCC3)c2n1` belongs 7.69%; to `COc1ccc(C2C(C#N)=C(N)N(c3cccnc3)C3=C2C(=O)CCC3)cc1Cn1cc([N+](=O)[O-])cn1` (stereo not drawn), 18.5% (active).
With `Cc1ccc2c(c1)N(CC(=O)N1CCCc3ccccc31)C(=O)C(C)O2` (stereo not drawn), the activation is 21.6% (active).
In the case of `CCN(CC)c1ccc2cc(C(=O)Nc3ccccn3)c(=O)oc2c1` it was 7.83%.
In the case of `CCC(C)NC(=O)C1CC(=O)N(CCc2ccc(F)cc2)C1` (stereo not drawn) it was 331% (active); in that of `COc1cc(OC)c(C2N(c3ccc(Cl)c(Cl)c3)C(=O)C3CCCN32)cc1OC` (stereo not drawn), -2.98%; in that of `Clc1ccccc1/C=N/NC1=Nc2cccc3cccc1c23`, 5.59%.
As for `CCOC(=O)Cn1c(=O)c(-c2cc(Br)ccc2N)nc2ccccc21`, the activation was 16.6% (active).
In the case of `COc1ccc(NC(=O)/C(C#N)=C\c2ccc(N3CCOCC3)o2)cc1` it was 32.2% (active); in that of `O=C(Nc1cc2c3c(c1)CC(=O)N3CCC2)C1CC1`, 10.7%; in that of `COc1ccc(-n2nc3c(N4CCC(C(=O)NCc5ccco5)CC4)nnc(C)c3c2C)cc1`, 4.51%.
Regarding `CC1(C)NC(=O)N(CCCCOc2ccc(Cl)cc2)C1=O`, the activation is 0.92%.
Consider `CCC1(C)COC(c2ccc(OC)c(OC)c2)OC1` (stereo not drawn), for which the activation was 1.48%.
Take `COc1ccc(Nc2nc3ccc(C)cc3cc2C#N)c(OC)c1`: the activation was 3.9%.
As to `COc1ccc(C(=O)N/N=C/c2sc3ccccc3c2O)cc1`, the activation is 14.3% (active).
To `CCOc1cccc(NC(=O)/C(C#N)=C\c2cn(CC(=O)O)c3ccccc23)c1` belongs 7.03%; to `COc1ccc(Sc2ccc(-c3nc4cnccn4c3NC3CCCCC3)cc2OC)cc1`, 3.89%; to `CCn1c(Cc2ccccc2)nnc1SCC(=O)OC(C)C`, 11.8% (active).
In the case of `O=c1ccc2cc3c4c(c2o1)CCCN4CCC3` it was 33.6% (active).
On to `Cn1nccc1NC(=O)Nc1cccc(Cl)c1Cl`, for which the activation is 51.6% (active).
To `O=[N+]([O-])c1ccc(N(c2ccccc2)c2ccccc2)cc1` belongs 14.5% (active); to `Cc1ccccc1N=Cc1cc2c(cc1O)OC(N)=C(C#N)C2c1ccccc1` (stereo not drawn), 15.4% (active).
On to `Cc1[nH]nc2c1C(c1cc(Br)cs1)C(C#N)=C(N)O2` (stereo not drawn), for which the activation was 1.18%.
Take `Cc1c2ccccc2nc2c(F)c(N(C)C)c(F)c(F)c12`: the activation is 19.2% (active).
In the case of `CCNc1ccc2noc3c2c1C(=O)c1ccccc1-3` it was 15.8% (active).
In the case of `CCOC(=O)CC1=NS(=O)(=O)c2ccccc2N1` it was 9.51%; in that of `C/C(=N\Nc1nccnc1Cl)c1ccc(Cl)c(Cl)c1`, 5.84%; in that of `COc1ccc(NC(=O)Cc2ccccc2)cn1`, 9.43%.
In the case of `Cc1ccc(S(=O)(=O)Nc2nc3ccccc3nc2NCc2ccco2)cc1` it was 23.7% (active).
For `Cc1ccc(NC(=O)CN(C)C(=O)COC(=O)COc2ccc(C#N)cc2)cc1`, the activation was 3.65%.
Take `CCSC1=N/C(=C\C=C2/Oc3ccccc3N2CC)C(=O)S1`: the activation was 31.9% (active).
Turning to `COc1ccc(/C=C2/SC(c3ccc(C)cc3)=NC2=O)cc1OC`, the activation was 34.6% (active).
In the case of `Cc1cc(Br)ccc1SCC(=O)OCC(=O)Nc1ccccc1C#N` it was 9.13%.
Turning to `COc1ccc(NC(=O)CSc2ccc3c4c(cccc24)C(=O)c2ccccc2-3)cc1`, the activation is 19.2% (active).
For `O=C(Cn1c2[n+](c3ccc(C(F)(F)F)cc31)CCCCC2)Nc1ccccc1`, the activation is 0.79%.
For `COc1ccccc1NS(=O)(=O)c1cc(NC(=O)c2cc3ccccc3oc2=O)ccc1C`, the activation was 72.6% (active).
In the case of `COc1ccc(-c2cc(C(F)(F)F)c3c(N)c(C(=O)NCCSC)sc3n2)cc1`, the activation was 5.88%.
On to `O=C(NCc1cccc(F)c1)c1cccc2c1C(=O)c1ccc(N3CCCC3)cc1S2(=O)=O`, for which the activation was 8.28%.
To `O=C(NCc1ccc(OC(F)(F)F)cc1)c1cccc2c1C(=O)c1ccc(N3CCCCC3)cc1S2(=O)=O` belongs 17.5% (active); to `OCCN=C1CCCc2c1[nH]c1ccc(Cl)cc21`, 10.9%; to `CNc1ccc2c3c(cccc13)C(=O)N(C)C2=O`, 44.4% (active).
To `O=C(O)CCCC(=O)Nc1ccc(C(=O)NCc2cccnc2)cc1` belongs 0.95%.
